CSC inhib: cancer stem cell inhibition; cancer stem cell-like cells viability, luminescence; inhibition, % at 7.5 µM; 300,000 compounds, 1.1% hits; AID 2717; in the data active means inhibition above about 75%; tested in HMLE shEcad cells
aSyn UTR inh: MLPCN primary screen, SNCA 5' untranslated region; AID 1813; alpha-synuclein 5'UTR reporter, inhibitor activity; 300,000 compounds, 0.82% hits; inhibition, % (tested at 7.5 µM); in the data active means inhibition above about 60%;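 further: H4 neuroglioblastoma cells stably carrying SNCA 5'UTR luciferase fusion; 0% = DMSO wells and 100% = positive control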
Mdm2-MdmX inh: human Mdm2/MdmX binding inhibition. SaOS-2 split-luciferase Mdm2/MdmX complementation, luminescence. inhibition, % at 8 µM. 330,000 compounds, 3% hits. AID 485346;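 active means inhibition of at least 50% at 8 µM in the primary screen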
SKKanGAS inh: blocks kanamycin growth of S. pyogenes SKKanGAS strain; BacTiter-Glo, 6 h; inhibition, % at 7.5 µM; 300,000 compounds, 1.3% hits;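 active means mean replicate score, as percent of positive control median, at least 50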;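 further: strain carries kanamycin resistance gene driven by streptokinase promoter and grows in 40 µg/ml kanamycin; loss of luminescence reflects streptokinase promoter inhibition or plain growth inhibition; 0% = median of DMSO wells and 100% = positive control at its reference dose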
T cruzi inh: T. cruzi replication inhibition | T. cruzi beta-gal in NIH3T3, luminescence, 90 h | inhibition, % (test concentration not listed) | 300,000 compounds, 1.4% hits;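 active means mean inhibition across valid replicates above about 55%, limit read from the data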;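 further: signal also drops with host cell toxicity which is not excluded here; 0% = plate median of DMSO wells and 100% = zero luminescence signal; higher percent means less beta-gal luminescence so fewer parasites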
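Assay system: NIH/3T3 fibroblasts plus reporter T. cruzi. Amount: NIH/3T3 cells, 5,000 per well. Buffer or medium: DMEM, 2% fetal bovine serum. Doses: compound pinned at 50 nL/well, DMSO. Schedule: ≥90 h infection period, 3 h prior cell attachment. Signal: luminescent β-galactosidase signal after 60 min lysis. Read-out: parasite load inhibition, %.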
An asterisk follows results filed as active; ? = inconclusive; . = not tested or not shown. Compounds with a hit are over-represented: about 5.4% of the library has one in this group of screens.

SMILES	CSC inhib	aSyn UTR inh	Mdm2-MdmX inh	SKKanGAS inh	T cruzi inh
CC1CCCC(C)N1C(=O)COC(=O)CNC(=O)c1ccccc1 (configuration not stated)	.	.	22	.	.
O=C(/C=C/c1ccco1)Oc1cc(Br)cc(/C=N/NC(=O)c2ccccc2O)c1	9	96*	.	88*	7
Cc1cc(N(C)C)ccc1N=Nc1ccc2ncccc2c1	10	-49	-118	54*	4
COc1cc(NC(=O)CCN2CCN(C/C=C/c3ccccc3)CC2)cc(OC)c1	-6	8	-2	-6	58*
Cc1ccc(NC2CCCN(C(=O)c3cc4ncccn4n3)C2)cc1C (configuration not stated)	-11	14	-13	-6	3
CCCCN(C(=O)C1CCCC1)c1c(N)n(CCC)c(=O)[nH]c1=O	.	.	3	.	.
CCOc1cccc(-c2c(C(=O)N/N=C(\C)c3ccccn3)nnn2-c2nonc2N)c1	-12	90*	.	32	?
Cc1nnc(NC(=O)Nc2cccc(Cl)c2)s1	13	-122	16	-4	-5
O=C1CN(C(=O)COC(=O)CCc2ccccc2O)c2ccccc2N1	-8	.	-10	.	.
Cc1cc(Cl)c(C)c(S(=O)(=O)N2CCN(CC(=O)N3CCOCC3)CC2)c1Cl	.	.	2	.	.
CC1CCCC/C1=N/Nc1ccc([N+](=O)[O-])cc1[N+](=O)[O-] (configuration not stated)	.	-12	7	1	2
O=C(N/N=C/c1ccc([N+](=O)[O-])s1)c1ccccc1	.	68*	37	15	48
CSc1cccc(NC(=O)OC2CCCCCCCCCCC2)c1	10	29	13	66*	35
COc1ccc(CCNC(=O)c2ccc(CN3CCC(Cc4ccccc4)CC3)cc2)cc1OC	25	-15	36	5	35
CN(C)c1ccc(/C=C(\Cl)c2nc3ccccc3s2)cc1	92*	.	.	.	.
CN1CCN(/N=C/c2ccc(N(c3ccccc3)c3ccccc3)cc2)CC1	86*	71*	29	10	30
COc1ccccc1C(=O)NNC(=S)NC(=O)c1cc(OC)c(OC)c(OC)c1	-2	73*	49	80*	60*
CCOc1ccccc1-n1c(CN2CCN(C(=O)c3ccco3)CC2)nc2ccccc2c1=O	61	111*	34	5	-2
CCC(=O)Nc1nc(C)c(-c2csc(Nc3ccc(C(=O)O)cc3)n2)s1	.	3	20	17	-7
O=C(O)CCn1nnc(-c2cccs2)n1	13	10	-4	9	-4
O=C(Nc1nccs1)c1cn(-c2ccccc2)nc1-c1ccccc1	-3	-22	5	22	3
COc1ccccc1CNC(=O)c1cc(-c2ccccc2C)n(CC2CC(c3cccc([N+](=O)[O-])c3)=NO2)n1 (configuration not stated)	4	.	12	.	.
Cc1ccc2nc(-c3cc(N)cc(N)c3)oc2c1	2	62*	11	8	1
COc1cc(NC(=O)c2ccc(Br)cc2)ccc1NC(=O)c1cc2ccccc2o1	1	2	31	-11	-9
COc1ccc(/C=C/c2nc3cc(-c4ccccc4)ccc3o2)cc1O	102*	-43	10	88*	-7
SMILES	CSC inhib	aSyn UTR inh	Mdm2-MdmX inh	SKKanGAS inh	T cruzi inh
CCCn1nc(C(=O)NCCN2CCOCC2)c2ccccc2c1=O	7	17	16	5	-8
COc1ccc(-c2csc(Nc3cccc(C)n3)n2)cc1	31	-232	-185	2	9
OCCCCNCc1ccc(OCc2ccc(Cl)cc2Cl)cc1	91*	-2	43	3	60*
C/C(=N\NC(N)=S)c1cc(-c2ccccc2)c(-c2ccccc2)s1	99*	-8	24	28	53
Cc1ccc(-n2ncc(C(=O)Nc3cc(Cl)cc(Cl)c3)c2C2CCNCC2)cc1C	.	93*	.	-6	55*
Cc1cccc(C)c1N=C1SC(CC(=O)Nc2c(C)cccc2C)C(=O)N1CCc1ccccn1 (configuration not stated)	11	67*	-8	7	1
c1ccc(-c2c[n+]3c(n2-c2ccccc2)SCC3)cc1	-7	0	-3	-4	55*
Cc1cccn2c(=O)c(C=Nc3ccc(Cl)cc3)c(NCCO)nc12	1	-91	-10	1	9
CSc1nc2sc3c(c2c(=O)[nH]1)CC(C)(C)OC3	-7	-15	-5	-1	14
N#Cc1c(NC(=S)NC(=O)C2CCCC2)sc2c1CCCCC2	54	-61	0	76*	15
Cc1nnc(SCC(=O)Nc2cc(-c3cc(C)c(C)cc3C)nn2-c2ccccc2)s1	-10	-9	26	7	28
COc1ccc(N/C=C2\CCc3ccccc3C2=O)cc1	3	94*	-37	20	-3
